Test results taken from ChEMBL document CHEMBL1165902, “Synthesis and antiproliferative activity of oxazinocarbazole and N,N-bis(carbazolylmethyl)amine derivatives” (Eur J Med Chem, 2010).

Assays:
CCRF-CEM [1] = assay: Antiproliferative activity against human CEM cells after at 100 uM 72 hrs by WST1 assay; type: functional
How it was run: (§1)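 Cells were exposed to compound for 72 h at 37 °C in RPMI 1640 with 10% FCS. Densities (cells/mL) were CEM 0.2×10^6, Jurkat 0.6×10^6, Raji 0.4×10^6, MCF-7 and Caco-2 0.2×10^6. WST-1 was then added for 4 h and absorbance read at 492 nm. Living cells are given as % of untreated-control OD (100 = no activity), with 0.1% DMSO vehicle controls and etoposide as positive control.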

MCF7 [2] = assay: Antiproliferative activity against human MCF7 cells at 100 uM after 72 hrs by WST1 assay; type: functional; how it was run: as §1
Caco-2 [3] = assay: Antiproliferative activity against human Caco-2 cells at 100 uM after 72 hrs by WST1 assay; type: functional; how it was run: as §1
Jurkat [4] = assay: Antiproliferative activity against human Jurkat cells at 100 uM after 72 hrs by WST1 assay; type: functional; how it was run: as §1
Raji [5] = assay: Antiproliferative activity against human Raji cells at 100 uM after 72 hrs by WST1 assay; type: functional; how it was run: as §1
CCRF-CEM [6] = assay: Antiproliferative activity against human CEM cells after 72 hrs by WST1 assay; type: functional, cell-based
How it was run: (§2)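 Seeding densities (cells/mL) were CEM 0.2×10^6, Jurkat 0.6×10^6, Raji 0.4×10^6, MCF-7 0.2×10^6 and Caco-2 0.2×10^6, in RPMI 1640 with 10% FCS, non-essential amino acids, pyruvate, glutamine and gentamicin. Cells were exposed to 12.5–100 µM (DMSO stocks, 0.1% DMSO controls) for 72 h at 37 °C. WST-1 was added for 4 h and read at 492 nm. IC50 is for 50% growth inhibition.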

Jurkat [7] = assay: Antiproliferative activity against human Jurkat cells after 72 hrs by WST1 assay; type: functional, cell-based; how it was run: as §2
Raji [8] = assay: Antiproliferative activity against human Raji cells after 72 hrs by WST1 assay; type: functional, cell-based; how it was run: as §2
MCF7 [9] = assay: Antiproliferative activity against human MCF7 cells after 72 hrs by WST1 assay; type: functional, cell-based; settings: MCF7, 72 h; how it was run: as §2
Caco-2 [10] = assay: Antiproliferative activity against human Caco-2 cells after 72 hrs by WST1 assay; type: functional, cell-based; settings: Caco-2, 72 h; how it was run: as §2

| IC50 (CCRF-CEM [6]) | IC50 (Jurkat [7]) | IC50 (Raji [8]) | IC50 (MCF7 [9]) | IC50 (Caco-2 [10]) | SMILES | Activity (CCRF-CEM [1]) | Activity (MCF7 [2]) | Activity (Caco-2 [3]) | Activity (Jurkat [4]) | Activity (Raji [5]) |
| --- | --- | --- | --- | --- | --- | --- | --- | --- | --- | --- |
|  |  |  |  |  | CCn1c2ccccc2c2c3c(ccc21)CN(C(C)c1ccccc1)CO3 (centres undefined) | 21% | 86.5% | 59% |  |  |
|  |  |  |  |  | CC(C)=CCn1c2ccccc2c2c3c(ccc21)CN(Cc1ccc(C)cc1)CO3 | 11.5% | 41.5% | 48.5% | 13.5% | 11% |
|  |  |  |  |  | CCn1c2ccccc2c2c3c(ccc21)CN(Cc1ccccn1)CO3 | 23% | 52% | 16% | 82% | 100% |
|  |  |  |  |  | Cn1c2ccccc2c2cc3c(cc21)OCN(Cc1nc2ccccc2s1)C3 | 34% | 79% | 51% | 17% | 78% |
| 25.2 µM | 37.3 µM | 57.9 µM | 62.5 µM | 37.7 µM | CC(c1ccccc1)N1COc2cc3c(cc2C1)c1ccccc1n3C (centres undefined) | 0.5% | 0% | 2% | 1% | 18.5% |
|  |  |  |  |  | Cc1ccc(CN2COc3c(ccc4c3c3ccccc3n4C)C2)cc1 | 55.5% | 42.5% |  |  |  |
|  |  |  |  |  | CC(c1ccccc1)N1COc2ccc3c4ccccc4n(C)c3c2C1 (centres undefined) | 0.5% | 0% | 5% | 0.5% | 19.5% |
|  |  |  |  |  | C=CCn1c2ccccc2c2c3c(ccc21)CN(Cc1ccccc1)CO3 | 5.5% | 55.5% | 56.5% | 67% | 100% |
|  |  |  |  |  | C=CCN1COc2ccc3c4ccccc4n(C)c3c2C1 | 1.5% | 62% | 5% | 2% | 60.5% |
|  |  |  |  |  | C=CCn1c2ccccc2c2c3c(ccc21)CN(Cc1ccc(C)cc1)CO3 | 9% | 66% | 54.5% | 3.5% | 9.5% |
|  |  |  |  |  | C=CCn1c2ccccc2c2c(O)c(CN(Cc3ccccn3)Cc3ccc4c(c3O)c3ccccc3n4CC=C)ccc21 | 78.5% | 94.5% | 94% | 92% | 95.5% |
|  |  |  |  |  | CCn1c2ccccc2c2c3c(ccc21)CN(Cc1ccccc1)CO3 | 31.5% | 64% | 46% |  |  |
|  |  |  |  |  | CCn1c2ccccc2c2c3c(ccc21)CN(Cc1ccc(C)cc1)CO3 | 15% | 85.5% | 93% | 49.5% | 31.5% |
|  |  |  |  |  | CCn1c2ccccc2c2c3c(ccc21)CN(c1ccccc1)CO3 | 58.5% | 100% | 100% | 55% | 84% |
|  |  |  |  |  | C=CCn1c2ccccc2c2c3c(ccc21)CN(Cc1ccccn1)CO3 | 14.5% | 47.5% | 55.5% | 12.5% | 31.5% |
| 70.8 µM | 74.2 µM | 75 µM | 72.1 µM | 62.5 µM | Cn1c2ccccc2c2ccc3c(c21)CN(Cc1ccccc1)CO3 | 1.5% | 60.5% | 6% | 5.5% | 31.5% |
| 44 µM | 75 µM | 43.6 µM |  | 25.2 µM | C=CCN1COc2c(ccc3c2c2ccccc2n3CC)C1 | 4% | 10% | 34% | 6.5% | 4.5% |
|  |  |  |  |  | Cn1c2ccccc2c2c3c(ccc21)CN(c1ccccc1)CO3 | 25% | 100% | 100% | 74.5% | 77% |

| IC50 (CCRF-CEM [6]) | IC50 (Jurkat [7]) | IC50 (Raji [8]) | IC50 (MCF7 [9]) | IC50 (Caco-2 [10]) | SMILES | Activity (CCRF-CEM [1]) | Activity (MCF7 [2]) | Activity (Caco-2 [3]) | Activity (Jurkat [4]) | Activity (Raji [5]) |
| --- | --- | --- | --- | --- | --- | --- | --- | --- | --- | --- |
|  |  |  |  |  | CC(c1ccccc1)N1COc2c(ccc3c2c2ccccc2n3C)C1 (centres undefined) | 40% | 100% | 100% | 80.5% | 84% |
| 16.5 µM | 11.5 µM | 12.1 µM | 56.4 µM | 43.7 µM | Cn1c2ccccc2c2cc3c(cc21)OCN(Cc1ccccn1)C3 | 1.5% | 5% | 7.5% | 3.5% | 38% |
| 50.1 µM | 50 µM | 56.2 µM | 62.6 µM | 32.1 µM | C=CCN1COc2cc3c(cc2C1)c1ccccc1n3C | 1.5% | 1.5% | 2.5% | 1.5% | 10.5% |
| 68.8 µM | 71.1 µM | 72.8 µM | 75 µM | 57.4 µM | Cc1ccc(CN2COc3cc4c(cc3C2)c2ccccc2n4C)cc1 | 1% | 27.5% | 6.5% | 2.5% | 27% |
|  |  |  |  |  | CC(C)=CCn1c2ccccc2c2c3c(ccc21)CN(c1ccccc1)CO3 | 10.5% | 49% | 60% | 7.5% | 17% |
| 37.6 µM | 55.5 µM | 39.3 µM | 75 µM | 75 µM | CC(C)=CCn1c2ccccc2c2c3c(ccc21)CN(Cc1ccccc1)CO3 | 5.5% | 27.5% | 53% | 7.5% | 7% |
|  |  |  |  |  | C=CCN1COc2c(ccc3c2c2ccccc2n3CC=C)C1 | 2% | 43% | 12% | 2.5% | 19.5% |
|  |  |  |  |  | Cn1c2ccccc2c2cc(CN(Cc3ccccn3)Cc3cc4c5ccccc5n(C)c4cc3O)c(O)cc21 | 9% | 24.5% | 10.5% | 8.5% | 70% |
| 11.8 µM | 11.8 µM | 11.9 µM | 37 µM | 43.8 µM | C=CCN1COc2c(ccc3c2c2ccccc2n3CC=C(C)C)C1 | 4% | 2% | 30% | 2% | 3.5% |
|  |  |  |  |  | CCn1c2ccccc2c2c(O)c(CN(Cc3ccccn3)Cc3ccc4c(c3O)c3ccccc3n4CC)ccc21 | 53% | 89% | 35.5% | 97.5% | 100% |
|  |  |  |  |  | C=CCn1c2ccccc2c2c3c(ccc21)CN(c1ccccc1)CO3 | 17% | 83% | 54.5% | 13.5% | 49.5% |
| 35.7 µM | 69 µM | 43.6 µM |  | 32.1 µM | C=CCN1COc2c(ccc3c2c2ccccc2n3C)C1 | 4.5% | 35% | 5% | 8.5% | 9.5% |
|  |  |  |  |  | Cc1ccc(CN2COc3ccc4c5ccccc5n(C)c4c3C2)cc1 | 1% | 1.5% | 3% | 1.5% | 12% |
|  |  |  |  |  | Cn1c2ccccc2c2c(O)c(CN(Cc3ccccn3)Cc3ccc4c(c3O)c3ccccc3n4C)ccc21 | 87.5% | 98.5% | 54% | 72% | 100% |
|  |  |  |  |  | CC(C)=CCn1c2ccccc2c2c(O)c(CN(Cc3ccccn3)Cc3ccc4c(c3O)c3ccccc3n4CC=C(C)C)ccc21 | 100% | 100% | 100% | 100% | 100% |
|  |  |  |  |  | Cn1c2ccccc2c2cc3c(cc21)OCN(Cc1ccccc1)C3 | 0.5% | 3% | 1.5% | 1% | 11% |
|  |  |  |  |  | Cn1c2ccccc2c2c3c(ccc21)CN(Cc1ccccc1)CO3 | 10% | 87% | 100% | 87% | 80% |
| 74.3 µM | 75 µM |  |  | 68.8 µM | Cn1c2ccccc2c2ccc3c(c21)CN(Cc1ccccn1)CO3 | 1% | 1.5% | 7% | 2% | 23% |
